Data as given in article PMC3971662 (The Journal of General Physiology, 2014).
Several values for one entry are separate records, joined by “and”; a condition that tells them apart may be missing. Equal entries are not always repeated. Where two headings read alike, the source gives them in different places.

Assays:
WT4 hERG1 channels = WT4 hERG1 channels (Homo sapiens, UniProt Q12809); format: cell-based; conditions: for fold increase in Itest (isochronal, 4 s): 10 µM ICA, stated for WT and WT4 together
Outline: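 WT4 tetramers (50 ng cRNA, 4–8 d) were studied by two-electrode voltage clamp in pH 7.6 bath, 2 mM KCl. Tests used 4-s steps, −70 to 50 mV, with tails at −70 mV and Boltzmann fits (V0.5act). Inactivation: 40 mV prepulse, then 5 s at 30 to −140 mV. Concentration-response of Itest at 20 mV or of Itail-max was fitted logistically (EC50, nH). Some Itail-Vret runs used 20 mM KCl bath.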

[1] = molecular target: FL1/WT1/FL2 hERG1 channels (F557L) (Homo sapiens, UniProt Q12809, F557L); format: cell-based
Outline: (§1)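 F557L/WT concatenated tetramers were expressed from 50 ng cRNA and recorded 4–8 d later by two-electrode voltage clamp in pH 7.6 HEPES bath, with and without test compound. V0.5act and z came from Boltzmann fits of tails at −70 mV after 4-s steps. Inactivation: 1 s at 40 mV, then 5 s at 30 to −140 mV, with Itail/(Vret−Erev) fitted. Fold increase in Itest at 20 mV over 1–30 µM was fitted logistically (EC50, nH).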

[2] = molecular target: WT3/FL1 hERG1 channels (F557L) (Homo sapiens, UniProt Q12809, F557L); experiment: Two-electrode voltage clamp, concatenated tetramer WT3/FL1 in Xenopus oocytes; format: cell-based; conditions: 30 µM ICA, mean ± SEM
Outline: as §1

WT hERG1 channels = WT hERG1 channels (Homo sapiens, UniProt Q12809); format: cell-based; conditions: for fold increase in Itest (isochronal, 4 s): 10 µM ICA, stated for WT and WT4 together
Outline: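 Oocytes were injected with 10 ng cRNA for single WT subunits and recorded 1–3 d later by two-electrode voltage clamp. Bath (mM): 98 NaCl, 2 KCl, 1 CaCl2, 1 MgCl2, 5 HEPES, pH 7.6. Test compound was diluted from a 20 mM DMSO stock just before use. Itest was taken at the end of 4-s steps (−70 to 50 mV); tails at −70 mV were Boltzmann-fitted for V0.5act and z. Mean ± SEM, n = oocytes.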

[3] = Limit of solubility in extracellular solution; format: physicochemical; conditions: extracellular solution pH 7.6, diluted from 20-mM DMSO stock
[4] = molecular target: FL1/WT3 hERG1 channels (F557L) (Homo sapiens, UniProt Q12809, F557L); experiment: Two-electrode voltage clamp, concatenated tetramer FL1/WT3 in Xenopus oocytes; format: cell-based; conditions: 30 µM ICA
Outline: as §1

[5] = molecular target: FL2/WT2 hERG1 channels (F557L) (Homo sapiens, UniProt Q12809, F557L); experiment: Two-electrode voltage clamp, concatenated tetramer FL2/WT2 in Xenopus oocytes; format: cell-based; conditions: 30 µM ICA, mean ± SEM
Outline: as §1

[6] = molecular target: FL4 hERG1 channels (F557L) (Homo sapiens, UniProt Q12809, F557L); experiment: Two-electrode voltage clamp, concatenated tetramer FL4 in Xenopus oocytes; format: cell-based; conditions: 30 µM ICA, mean ± SEM
Outline: as §1

[7] = molecular target: FL1/WT1/FL1/WT1 hERG1 channels (F557L) (Homo sapiens, UniProt Q12809, F557L); format: cell-based; conditions: 30 µM ICA, mean ± SEM
Outline: as §1

[8] = molecular target: LE1/WT1/LE2 hERG1 channels (L646E) (Homo sapiens, UniProt Q12809, L646E); format: cell-based; conditions: 10 µM PD, mean ± SEM
Outline: (§2)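 Concatenated L646E/WT tetramers: 50 ng cRNA per oocyte, recorded 4–8 d later by two-electrode voltage clamp in pH 7.6 HEPES bath. Activation used 4-s steps, −70 to 50 mV, with Itail at −70 mV Boltzmann-fitted for V0.5act and z. Inactivation used 1 s at 40 mV, then 5 s at 30 to −140 mV; Itail/(Vret−Erev) was Boltzmann-fitted. Fold increase in Itail-max over 1–30 µM was fitted with a logistic equation (EC50, nH).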

[9] = molecular target: LE1/WT3 hERG1 channels (L646E) (Homo sapiens, UniProt Q12809, L646E); experiment: Two-electrode voltage clamp, concatenated tetramer LE1/WT3 in Xenopus oocytes; format: cell-based
Outline: as §2

[10] = molecular target: LE4 hERG1 channels (L646E) (Homo sapiens, UniProt Q12809, L646E); experiment: Two-electrode voltage clamp, concatenated tetramer LE4 in Xenopus oocytes; format: cell-based; conditions: 10 µM PD, mean ± SEM
Outline: as §2

[11] = molecular target: WT3/LE1 hERG1 channels (L646E) (Homo sapiens, UniProt Q12809, L646E); experiment: Two-electrode voltage clamp, concatenated tetramer WT3/LE1 in Xenopus oocytes; format: cell-based
Outline: as §2

[12] = molecular target: LE1/WT1/LE1/WT1 hERG1 channels (L646E) (Homo sapiens, UniProt Q12809, L646E); format: cell-based; conditions: 10 µM PD, mean ± SEM
Outline: as §2

[13] = molecular target: LE2/WT2 hERG1 channels (L646E) (Homo sapiens, UniProt Q12809, L646E); experiment: Two-electrode voltage clamp, concatenated tetramer LE2/WT2 in Xenopus oocytes; format: cell-based; conditions: 10 µM PD, mean ± SEM
Outline: as §2

O=C(Nc1ccc(Oc2ccccc2)cc1)c1cccc([N+](=O)[O-])c1 [ICA, 3-nitro-N-(4-phenoxyphenyl) benzamide]
fold increase in Itest (isochronal, 4 s) (WT4 hERG1 channels; at 20 mV): 20 fold | fold increase in Itest (isochronal, 4 s) (WT4 hERG1 channels; at −30 mV): 4 fold | effect on Itail at potentials more negative than −100 mV (WT4 hERG1 channels; 30 µM ICA, WT4, bath solution containing 20 mM KCl): did not cause an increase in Itail | V0.5inact (V0.5 for C-type inactivation) (WT4 hERG1 channels; 30 µM ICA, WT4, mean ± SEM): 57.8 ± 4.1 mV | z for inactivation (WT4 hERG1 channels; 30 µM ICA, WT4, mean ± SEM): 1.17 ± 0.05 | nH (Hill coefficient) for increase in Itest at 20 mV (WT4 hERG1 channels; ICA, WT4): 1.7 | increase in current at Vt of 20 mV, WT4 channels compared with FL1/WT1/FL2 channels (WT4 hERG1 channels; ICA, ratio WT4 vs FL1/WT1/FL2): ~13 fold | EC50 (WT4 hERG1 channels; read-out: EC50 for increase in Itest measured at 20 mV, ICA, WT4): 9.1 µM | V0.5act (half-point of channel activation) ([1]; 30 µM ICA, mean ± SEM): −19.5 ± 2.9 mV | V0.5inact (V0.5 for C-type inactivation) ([1]; 30 µM ICA, mean ± SEM): −72.5 ± 7.7 mV | z (equivalent charge) for activation ([1]; 30 µM ICA, mean ± SEM): 2.80 ± 0.22 | z for inactivation ([1]; 30 µM ICA, mean ± SEM): 0.61 ± 0.05 | shift in V0.5inact ([1]; 30 µM ICA, n = 4): 6.6 ± 1.6 mV | nH (Hill coefficient) for increase in Itest at 20 mV ([1]; ICA): 2.0 | EC50 ([1]; read-out: EC50 for increase in Itest measured at 20 mV, ICA): 11.8 µM | V0.5act (half-point of channel activation) [2]: −36.7 ± 1.1 mV | V0.5inact (V0.5 for C-type inactivation) [2]: 49.9 ± 4.0 mV | z (equivalent charge) for activation [2]: 3.57 ± 0.39 | z for inactivation [2]: 1.21 ± 0.03 | fold increase in Itest (isochronal, 4 s) (WT hERG1 channels; at 20 mV): 20 fold | fold increase in Itest (isochronal, 4 s) (WT hERG1 channels; at −30 mV): 4 fold | limit of solubility [3]: 0.03 mM | V0.5act (half-point of channel activation) ([4]; mean ± SEM): −34.5 ± 1.5 mV | V0.5inact (V0.5 for C-type inactivation) ([4]; mean ± SEM): 28.5 ± 6.0 mV | z (equivalent charge) for activation ([4]; mean ± SEM): 4.06 ± 0.39 | z for inactivation ([4]; mean ± SEM): 0.95 ± 0.13 | positive shift in V0.5inact ([4]; n = 4): 70 ± 3 mV | V0.5act (half-point of channel activation) [5]: −37.1 ± 0.4 mV | V0.5inact (V0.5 for C-type inactivation) [5]: −22.4 ± 9.3 mV | z (equivalent charge) for activation [5]: 3.88 ± 0.48 | z for inactivation [5]: 0.46 ± 0.01 | V0.5act (half-point of channel activation) [6]: −18.7 ± 1.0 mV | V0.5inact (V0.5 for C-type inactivation) [6]: −98.8 ± 7.8 mV | z (equivalent charge) for activation [6]: 3.60 ± 0.15 | z for inactivation [6]: 0.69 ± 0.04 | V0.5act (half-point of channel activation) [7]: −29.6 ± 1.6 mV | V0.5inact (V0.5 for C-type inactivation) [7]: −33.7 ± 16.0 mV | z (equivalent charge) for activation [7]: 3.00 ± 0.25 | z for inactivation [7]: 0.56 ± 0.03

O=C(O)c1ccccc1Nc1ccc(CCc2ccc(Cl)c(Cl)c2)cc1 [PD, 2-(4-[2-(3,4-dichloro-phenyl)-ethyl]-phenylamino)-benzoic acid]
increase in Itest measured at the end of 4-s pulses (WT4 hERG1 channels; 10 µM PD, WT4): about twofold | increase in Itail (WT4 hERG1 channels; 10 µM PD, WT4, Vret −140 mV after 1-s pulse to 40 mV): 68% | V0.5act (half-point of channel activation) (WT4 hERG1 channels; 10 µM PD, WT4, mean ± SEM): −26.7 ± 1.0 mV | V0.5inact (V0.5 for C-type inactivation) (WT4 hERG1 channels; 10 µM PD, WT4, mean ± SEM): −39.4 ± 4.6 mV | z (equivalent charge) for activation (WT4 hERG1 channels; 10 µM PD, WT4, mean ± SEM): 3.07 ± 0.30 | z for inactivation (WT4 hERG1 channels; 10 µM PD, WT4, mean ± SEM): 1.26 ± 0.17 | V0.5act (half-point of channel activation) [8]: −30.3 ± 1.4 mV | V0.5inact (V0.5 for C-type inactivation) [8]: −47.7 ± 4.0 mV | z (equivalent charge) for activation [8]: 3.55 ± 0.15 | z for inactivation [8]: 1.31 ± 0.08 | EC50 [9]: 4.6 µM | V0.5act (half-point of channel activation) ([9]; 10 µM PD, LE1/WT3, mean ± SEM): −30.1 ± 1.6 mV | V0.5inact (V0.5 for C-type inactivation) ([9]; 10 µM PD, LE1/WT3, mean ± SEM): −44.6 ± 2.7 mV | z (equivalent charge) for activation ([9]; 10 µM PD, LE1/WT3, mean ± SEM): 4.20 ± 0.07 | z for activation (Figure 6 legend) ([9]; 10 µM PD, LE1/WT3, mean ± SEM): 4.2 ± 0.07 | z for inactivation ([9]; 10 µM PD, LE1/WT3, mean ± SEM): 1.24 ± 0.10 | nH (Hill coefficient) for fold increase in Itail-max ([9]; PD, LE1/WT3): 1.1 | V0.5act (half-point of channel activation) [10]: −32.6 ± 1.2 mV | V0.5inact (V0.5 for C-type inactivation) [10]: −43.6 ± 2.2 mV | z (equivalent charge) for activation [10]: 3.55 ± 0.25 | z for inactivation [10]: 1.52 ± 0.05 | EC50 [11]: 4.8 µM | V0.5act (half-point of channel activation) ([11]; 10 µM PD, WT3/LE1, mean ± SEM): −27.1 ± 1.3 mV and −27.1 ± 1.29 mV | V0.5inact (V0.5 for C-type inactivation) ([11]; 10 µM PD, WT3/LE1, mean ± SEM): −33.5 ± 3.7 mV | z (equivalent charge) for activation ([11]; 10 µM PD, WT3/LE1, mean ± SEM): 3.44 ± 0.16 | z for activation (Figure 6 legend) ([11]; 10 µM PD, WT3/LE1, mean ± SEM): 3.44 ± 0.16 | z for inactivation ([11]; 10 µM PD, WT3/LE1, mean ± SEM): 1.44 ± 0.19 | nH (Hill coefficient) for fold increase in Itail-max ([11]; PD, WT3/LE1): 1.4 | increase in Itest measured at the end of 4-s pulses (WT hERG1 channels; 10 µM PD, WT hERG1): about twofold | V0.5act (half-point of channel activation) (WT hERG1 channels; 10 µM PD, WT hERG1, mean ± SEM): −29.2 ± 14 mV | V0.5inact (V0.5 for C-type inactivation) (WT hERG1 channels; 10 µM PD, WT hERG1, mean ± SEM): −34.7 ± 4.2 mV | z (equivalent charge) for activation (WT hERG1 channels; 10 µM PD, WT hERG1, mean ± SEM): 3.07 ± 0.34 | z for inactivation (WT hERG1 channels; 10 µM PD, WT hERG1, mean ± SEM): 1.19 ± 0.09 | V0.5act (half-point of channel activation) [12]: −32.7 ± 0.8 mV | V0.5inact (V0.5 for C-type inactivation) [12]: −43.3 ± 3.4 mV | z (equivalent charge) for activation [12]: 3.45 ± 0.19 | z for inactivation [12]: 1.22 ± 0.07 | V0.5act (half-point of channel activation) [13]: −31.3 ± 1.0 mV | V0.5inact (V0.5 for C-type inactivation) [13]: −45.5 ± 2.8 mV | z (equivalent charge) for activation [13]: 3.94 ± 0.12 | z for inactivation [13]: 1.19 ± 0.08
